Assay [1] has as its target T1, Sterol O-acyltransferase 1 (Rattus norvegicus, UniProt O70536).
T1 sequence (O70536 whole entry): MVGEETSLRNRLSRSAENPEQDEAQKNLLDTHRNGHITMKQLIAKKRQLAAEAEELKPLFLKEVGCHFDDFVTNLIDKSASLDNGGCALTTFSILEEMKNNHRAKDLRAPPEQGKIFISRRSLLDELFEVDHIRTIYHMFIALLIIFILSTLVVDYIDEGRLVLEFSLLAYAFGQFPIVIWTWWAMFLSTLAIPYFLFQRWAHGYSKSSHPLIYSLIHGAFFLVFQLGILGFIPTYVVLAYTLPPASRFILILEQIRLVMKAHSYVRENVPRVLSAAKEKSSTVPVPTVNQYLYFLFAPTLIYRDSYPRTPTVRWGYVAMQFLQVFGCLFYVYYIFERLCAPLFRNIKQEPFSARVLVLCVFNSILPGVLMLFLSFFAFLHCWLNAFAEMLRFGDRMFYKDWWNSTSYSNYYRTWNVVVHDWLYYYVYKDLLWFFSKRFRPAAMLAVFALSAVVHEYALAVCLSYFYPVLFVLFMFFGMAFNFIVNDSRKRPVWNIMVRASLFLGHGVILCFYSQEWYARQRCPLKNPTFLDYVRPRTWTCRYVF
Put plainly: In vitro inhibitory concentration against Acyl coenzyme A:cholesterol acyltransferase derived from rat adrenals. In a few lines:
(§1)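 Rat adrenal homogenate in 0.2 M KH2PO4 buffer pH 7.4, 1000g supernatant (microsomal fraction) as enzyme; preincubated with BSA and test compound at graded concentrations, 37 °C 10 min, then [14C]oleoyl-CoA 0.4 µCi, 37 °C 30 min. Lipids extracted, cholesteryl ester isolated by TLC and counted. Triplicate tubes per concentration; IC50 by linear regression of means.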

In assay [2] the target is T2, Sterol O-acyltransferase 1 (Rattus norvegicus) (UniProt O70536).
T2 sequence (whole entry): T1 sequence (O70536 whole entry)
The experiment in a line: In vitro percentage inhibition against Acyl coenzyme A:cholesterol acyltransferase derived from rat adrenals. More on the design: concentration or dose not given beside the values. The conditions noted are these: concentration not given here. In a few lines: (§2)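 Rat adrenal 1000g supernatant (microsomal ACAT) in 0.2 M KH2PO4 pH 7.4 with BSA; test compound at final 5.2 µg/mL, preincubated 37 °C 10 min; [14C]oleoyl-CoA (0.4 µCi) added, 37 °C 30 min. Cholesteryl ester separated by TLC, scintillation counted; mean percent inhibition against compound-free control.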

The target in assay [3] is T2, Sterol O-acyltransferase 1 (Rattus norvegicus). Put plainly: Liver hypolipidemic activity in rats. Type of assay: functional. In a few lines:
(§3)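 Male CD-1 Sprague-Dawley rats, 140–150 g, fed 1% cholesterol/0.5% cholic acid diet with compound admixed at 0.01% (about 10 mg/kg/day) for 7 days. Serum and liver cholesterol measured by Technicon autoanalyzer methods; expressed as percent of control.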

For assay [4] the target is unchanged. Put plainly: Serum hypolipidemic activity in rats. Format: functional. In a few lines: as §3
For assay [5] the target is unchanged. The experiment in a line: In vitro percentage inhibition against ACAT derived from rat adrenals. The conditions noted are these: concentration not given here. In outline:
as §2

Assay [6] addresses T1, Sterol O-acyltransferase 1. Put plainly: In vitro inhibitory concentration against ACAT derived from rat adrenals. In outline:
as §1

Assay [7] deals with T2, Sterol O-acyltransferase 1 (Rattus norvegicus). The experiment in a line: In vitro percentage inhibition againstAcyl coenzyme A:cholesterol acyltransferase derived from rat adrenals. The conditions noted are these: concentration not given here. In a few lines: as §2
Assay [8] shares this target. Put plainly: (§4) In vitro percentage inhibition against acyl coenzyme A:cholesterol acyltransferase derived from rat adrenals. The conditions noted are these: concentration not given here. In a few lines: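 Rat adrenals homogenized in 0.2 M KH2PO4 (pH 7.4), spun at 1000g for 15 min at 5 °C; supernatant used as enzyme. Preincubated with BSA and test compound (final 5.2 µg/mL) at 37 °C for 10 min, then [14C]oleoyl-CoA (0.4 µCi) added for 30 min at 37 °C. Cholesteryl ester isolated by TLC and counted. Mean percent inhibition versus control without compound.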

In assay [9] the test system is Oryctolagus cuniculus. The experiment in a line: Compound was evaluated for rabbit serum cholesterol level at dose 110 mg/kg per day on day 7. Type of assay: functional. In a few lines:
(§5)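 Male New Zealand rabbits (2.5–3.0 kg) on rabbit pellets with 0.4% cholesterol and peanut oil for one week, then bled and grouped by plasma sterol. Drug mixed in diet (6% peanut oil) at 0.25, 0.075 or 0.025% for five weeks, about 109.6, 34.5 or 11.2 mg/kg/day. Dietary cholesterol adjusted weekly (0.30–0.35%). Aortic balloon denudation on day 7 of dosing.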

Assay [10] relates to Oryctolagus cuniculus. The experiment in a line: Compound was evaluated for rabbit serum cholesterol level at dose 11 mg/kg per day on day 0. Type of assay: functional. In a few lines: as §5
The test system of assay [11] is Oryctolagus cuniculus. Put plainly: Compound was evaluated for rabbit serum cholesterol level at dose 11 mg/kg per day on day 35. Type of assay: functional. In a few lines:
as §5

For assay [12], the target named is T1, Sterol O-acyltransferase 1. Put plainly: In vitro inhibitory concentration against acyl coenzyme A:cholesterol acyltransferase derived from rat adrenals. In outline:
as §1

Assay [13] relates to Oryctolagus cuniculus. The experiment in a line: Compound was evaluated for rabbit serum cholesterol levels for a dose of 110 mg/kg per day on day 21. Type of assay: functional. In a few lines:
as §5

Assay [14] relates to Oryctolagus cuniculus. The experiment in a line: Compound was evaluated for rabbit serum cholesterol level at dose 110 mg/kg per day on day 0. Format: functional. In outline:
as §5

The test system of assay [15] is Oryctolagus cuniculus. Put plainly: Compound was evaluated for rabbit serum cholesterol level at dose 35 mg/kg per day on day 21. Format: functional. In a few lines:
as §5

Assay [16] relates to Oryctolagus cuniculus. The experiment in a line: Compound was evaluated for rabbit serum cholesterol level at dose 35 mg/kg per day on day 0. Format: functional. In a few lines:
as §5

In assay [17] the test system is Oryctolagus cuniculus. Put plainly: Compound was evaluated for rabbit serum cholesterol level at dose 110 mg/kg per day on day 35. Type of assay: functional. In a few lines:
as §5

The subject of assay [18] is Oryctolagus cuniculus. The experiment in a line: Compound was evaluated for rabbit serum cholesterol level at dose 35 mg/kg per day on day 35. Type of assay: functional. In a few lines: as §5
Assay [19] has as its system Oryctolagus cuniculus. Put plainly: Compound was evaluated for rabbit serum cholesterol level at dose 35 mg/kg per day on day 7. Type of assay: functional. In outline: as §5
Assay [20] addresses T2, Sterol O-acyltransferase 1 (Rattus norvegicus). The description is as §4. Further details: concentration or dose not given beside the values. The conditions noted are these: concentration not given here. In outline:
as §2

For assay [21], the system named is Oryctolagus cuniculus. Put plainly: Compound was evaluated for rabbit serum cholesterol level at dose 11 mg/kg per day on day 7. Type of assay: functional. In a few lines: as §5
Assay [22] deals with Oryctolagus cuniculus. Put plainly: Compound was evaluated for rabbit serum cholesterol level at dose 11 mg/kg per day on day 21. Type of assay: functional. In a few lines: as §5
Assay [23] concerns the target T2, Sterol O-acyltransferase 1 (Rattus norvegicus). Put plainly: In vitro percentage inhibition against Acyl coenzyme A:cholesterol acyltransferase derived from rat adrenals. The note with it: concentration not given here.

The term IC50 denotes the concentration needed to halve the response being measured. As a reminder, the inhibition is the change of the read-out against control, counted positive when it falls. Turning to `O=C(Nc1cccc(C(F)(F)F)c1)N(Cc1ccccc1)Cc1ccccc1`, the IC50 in assay [1] was 2.89 µM. Moreover, the inhibition in assay [2] is 94%.
The compound `Cc1cc(C)c(NC(=O)N(Cc2ccccc2)Cc2ccccc2)c(C)c1` had an LS in [3] of 28%. Further, the SS in assay [4] is 32%. This compound also had a half-maximal inhibitory concentration (IC50) in assay [1] of 3.74 µM. In assay [2], this compound came in with an inhibition of 37%.
For `CCCCCCN(CCCCCC)C(=O)Nc1ccc(C)cc1C`, in that order: 36%, 59%, 0.331 µM and 95%.
In assay [3], `CCCCN(C(=O)Nc1ccc(C)cc1C)c1ccccc1` registered an LS of 107%. In assay [4], this compound displayed an SS of 99%. In assay [5], this compound showed an inhibition of 70%. Besides, in [6], the midpoint of inhibition, the IC50, lay at 21.4 µM.
Turning to `CCCCCN(CCCCC)C(=O)Nc1ccc(C)cc1C`, the LS in [3] amounted to 49%. This compound yielded an SS in assay [4] of 82%. Also, the inhibition in assay [5] came to 90%. In assay [6], this compound showed an IC50 of 0.952 µM.
In assay [1], `Cc1c(Cl)cccc1NC(=O)N(Cc1ccccc1)Cc1ccccc1` showed an IC50 of 8.39 µM. The same compound registered an inhibition in assay [2] of 84%.
Regarding `O=C(Nc1ccc([N+](=O)[O-])cc1)N(Cc1ccccc1)Cc1ccccc1`, in assay [7], the inhibition is 52%.
On to `CCCCN(CCCC)C(=O)Nc1ccc(OCC)cc1`, for which the inhibition in assay [8] was 79%.
The compound `Cc1ccc(NC(=O)N(Cc2ccccc2)Cc2ccccc2)cc1Cl` gave an LS in [3] of 97%. This compound also had an SS in assay [4] of 84%. The compound further gave an IC50 in [1] of 18.9 µM. This compound yielded an inhibition in [2] of 94%.
`O=C(Nc1cc(Cl)cc(Cl)c1)N(Cc1ccccc1)Cc1ccccc1` had a 50% inhibitory concentration (IC50) in assay [1] of 3.97 µM. The compound also had an inhibition in [2] of 86%.
Take `CCCCN(Cc1ccccc1)C(=O)Nc1ccc(C)cc1C`: the LS in assay [3] was 75%. In addition, the SC is 230 mg/dL with Oryctolagus cuniculus [9]; 307 mg/dL in the assay on Oryctolagus cuniculus [10]; 722 mg/dL in the assay with Oryctolagus cuniculus [11]; 343 mg/dL with Oryctolagus cuniculus [13]; 278 mg/dL in the assay with Oryctolagus cuniculus [14]; 357 mg/dL in the assay with Oryctolagus cuniculus [15]. Also, the SC in the assay on Oryctolagus cuniculus [16] is 270 mg/dL; in the assay on Oryctolagus cuniculus [17], 405 mg/dL; with Oryctolagus cuniculus [18], 488 mg/dL; in the assay on Oryctolagus cuniculus [19], 255 mg/dL; in the assay on Oryctolagus cuniculus [21] it was 340 mg/dL; in the assay with Oryctolagus cuniculus [22], 556 mg/dL. Also, the SS in [4] was 70%. Moreover, in assay [12], the IC50 was 4.8 µM. The compound further had an inhibition in assay [20] of 91%.
The compound `Cc1cc(Cl)ccc1NC(=O)N(Cc1ccccc1)Cc1ccccc1` came in with an LS in [3] of 26%. Moreover, the SS in [4] was determined as 53%. The IC50 in assay [1] was 3.37 µM. In addition, the inhibition in assay [2] amounted to 63%.
For the compound `CCCCCCCN(Cc1cccs1)C(=O)Nc1cc(Cl)c(Cl)cc1Cl`, in assay [3], the LS is 28%. Besides, the SS in assay [4] came to 56%. The same compound had an IC50 in [1] of 0.484 µM.
For `Cc1cc(C)c(NC(=O)N(Cc2ccccc2)Cc2ccccc2)cc1C`, the LS in assay [3] worked out at 20%. The same compound gave an SS in assay [4] of 47%. The compound further gave an IC50 in assay [1] of 0.446 µM. The same compound displayed an inhibition in assay [2] of 69%.
Take `CCCCCCCN(Cc1ccco1)C(=O)Nc1cc(C)c(C)cc1C`: the LS in [3] turned out to be 38%. The SS in assay [4] amounted to 44%. For the same compound, the inhibition in [23] turned out to be 94%.
As for `CCCCCCCN(CCCCCCC)C(=O)Nc1ccc(C)cc1C`, the LS in [3] was 15%. This compound also gave an SS in assay [4] of 65%. In [1], this compound gave an IC50 of 0.721 µM. In assay [2], this compound had an inhibition of 91%.
Compound `CCCCN(Cc1ccccc1)C(=O)Nc1ccc(Cl)cc1C` came in with an LS in assay [3] of 62%. The SS in assay [4] came to 72%. Also, 7.65 µM corresponded to half-maximal inhibition in assay [1] (IC50).
In turn, `CCCCc1ccc(NC(=O)N(CCCC)CCCC)cc1` came in with an LS in [3] of 100%. This compound had an SS in [4] of 63%. In addition, it took 9.13 µM to reach half-maximal inhibition in assay [12] (IC50). Moreover, the inhibition in assay [20] was determined as 94%.
On to `CCCCCCCN(Cc1cccs1)C(=O)Nc1cc(C)c(C)cc1C`, for which the LS in [3] is 25%. This compound yielded an SS in assay [4] of 54%. In assay [6], this compound had an IC50 of 1.45 µM.
In [3], `CCCCN(CCCC)C(=O)Nc1ccc(C)cc1C` returned an LS of 78%. Moreover, in assay [4], the SS stood at 81%. In assay [12], this compound had an IC50 of 9.84 µM. Further, the inhibition in [20] worked out at 81%.
`CCCCCCCN(Cc1ccco1)C(=O)Nc1c(Cl)cc(Cl)cc1Cl`: the LS in [3] amounted to 34%. In addition, the SS in [4] turned out to be 37%. The same compound had a concentration for half-maximal inhibition (IC50) in assay [1] of 0.407 µM. Moreover, the inhibition in [2] is 96%.
For `CCCCCCCCCCN(CCCCCCCCCC)C(=O)Nc1ccc(C)cc1C`, in that order: 66%, 71%, 0.63 µM and 64%.
The compound `CCCCN(CCCC)C(=O)Nc1ccc(F)c(Cl)c1` came in with an LS in assay [3] of 108%. In assay [4], this compound returned an SS of 83%. This compound also yielded an IC50 in assay [12] of 11.4 µM. The compound further showed an inhibition in [20] of 91%.
